Measured values from different studies.
Each line is one published result; the experiments were not run side by side.
Cell line: MOLM-13
Observed: cell growth or viability

| Compound | technique | concentration | time | quantity | result |
| --- | --- | --- | --- | --- | --- |
| CC1(C)CCC(CN2CCN(c3ccc(C(=O)NS(=O)(=O)c4ccc(NCC5CCOCC5)c([N+](=O)[O-])c4)c(Oc4cnc5[nH]ccc5c4)c3)CC2)=C(c2ccc(Cl)cc2)C1 | – | – | – | GI50 | 10 nM |
| COc1ccc2/c(=N/c3ccccc3NC(=O)[C@@H](N)C(C)(C)C)cc(-c3ccc4c(c3)OCCO4)oc2c1 | CCK-8 | 1 µM | – | inhibition | 2.86% |
| c1cc(-c2cc3ncc(OCC4CCNCC4)nc3cc2-c2cccc(N3CCCCC3)c2)cc(N2CCCCC2)c1 | XTT | – | 7 days | EC50 | 1400 nM |
| CN(C)CCNC(=O)c1ccc(-c2nc3ccc4[nH]ncc4c3c3c2CCCCC3)cc1 | – | – | 72 h | GI50 | 84 nM |
| c1cc(N2CCC(N3CCOCC3)CC2)ccc1Nc1ccc2ncc(OCC3CCNCC3)nc2c1 | XTT | – | 7 days | EC50 | > 30000 nM |
| CN(C)CCNC(=O)c1ccc(-c2nc3ccc4[nH]ncc4c3c3c2CCCCC3)c(F)c1 | – | – | 72 h | GI50 | 51 nM |
| NCCCC(=O)Nc1ccccc1/N=c1\cc(-c2ccc3c(c2)OCO3)oc2ccccc12 | CCK-8 | 1 µM | – | inhibition | 0.08% |
| c1ccc(Oc2ccc(Nc3ccc4ncc(OCC5CCNCC5)nc4c3)cc2)cc1 | XTT | – | 7 days | EC50 | 1400 nM |
| Cc1n[nH]c2ccc3nc(-c4ccc(C(=O)NCCN(C)C)cc4)c4c(c3c12)CCCC4 | – | – | 72 h | GI50 | 54 nM |
| O=C(Nc1ccccc1/N=c1\cc(-c2ccc3c(c2)OCCO3)oc2cc(F)ccc12)N1CCOCC1 | CCK-8 | 1 µM | – | inhibition | 2.91% |
| Cc1cc2c(C(=O)O)cccc2n1-c1nc2c(c(NCc3ccccc3)n1)CCCN2 | – | – | 72 h | IC50 | 400 nM |
| CC(C)(C)c1cc(NC(=O)Nc2ccc(-c3cn4c(n3)sc3cc(OCCN5CCOCC5)ccc34)cc2)no1 | – | – | 72 h | GI50 | 9 nM |
| c1cc(N2CCCC2)ccc1-c1cc2ncc(OCC3CCNCC3)nc2cc1-c1ccc(N2CCCC2)cc1 | XTT | – | 7 days | EC50 | 1700 nM |
| CS(=O)(=O)NCCC(=O)Nc1ccccc1/N=c1\cc(-c2ccc3nc(N)oc3c2)oc2ccccc12 | CCK-8 | 1 µM | – | inhibition | 8.5% |
| Cc1n[nH]c2ccc3nc(-c4ccc(C(=O)NCCN(C)C)cc4F)c4c(c3c12)CCCCC4 | – | – | 72 h | GI50 | 150 nM |
